Measured values published in ChEMBL document CHEMBL5356993, “Novel pyrazolo[3,4-d]pyrimidine derivatives: design, synthesis, anticancer evaluation, VEGFR-2 inhibition, and antiangiogenic activity” (RSC Med Chem, 2023).

Columns and labels:
Assay type in all cases: functional
Conditions in all cases: read-out: GI
NCI-H322M = experiment: Antiproliferative activity against human NCI-H322M cells assessed as cell growth inhibition at 10 uM incubated for 48 hrs by SRB assay relative to control
NCI-H460 = experiment: Antiproliferative activity against human NCI-H460 cells assessed as cell growth inhibition at 10 uM incubated for 48 hrs by SRB assay relative to control
COLO 205 = experiment: Antiproliferative activity against human COLO 205 cells assessed as cell growth inhibition at 10 uM incubated for 48 hrs by SRB assay relative to control
HCC 2998 = experiment: Antiproliferative activity against human HCC 2998 cells assessed as cell growth inhibition at 10 uM incubated for 48 hrs by SRB assay relative to control
HCT-116 = experiment: Antiproliferative activity against human HCT-116 cells assessed as cell growth inhibition at 10 uM incubated for 48 hrs by SRB assay relative to control
HCT-15 = experiment: Antiproliferative activity against human HCT-15 cells assessed as cell growth inhibition at 10 uM incubated for 48 hrs by SRB assay relative to control
SF-268 = experiment: Antiproliferative activity against human SF-268 cells assessed as cell growth inhibition at 10 uM incubated for 48 hrs by SRB assay relative to control
SNB-19 = experiment: Antiproliferative activity against human SNB-19 cells assessed as cell growth inhibition at 10 uM incubated for 48 hrs by SRB assay relative to control
Outline: (§1)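 Cells pre-incubated 24 h at 37°C, 5% CO2, then exposed to compound (DMSO stock diluted in medium with 50 µg/mL gentamicin) for 48 h. Adherent cells fixed with cold TCA (final 10%, 60 min, 4°C); suspension cells fixed with 16% TCA final. Stained with 0.4% SRB in 1% acetic acid for 10 min, dye solubilized in 10 mM Trizma base, absorbance read at 515 nm. Growth calculated against time-zero and untreated control plates.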

SNB-75 = experiment: Antiproliferative activity against human SNB-75 cells assessed as cell growth inhibition at 10 uM incubated for 48 hrs by SRB assay relative to control; outline: as §1
LOX IMVI = experiment: Antiproliferative activity against human LOX IMVI cells assessed as cell growth inhibition at 10 uM incubated for 48 hrs by SRB assay relative to control
Malme-3M = experiment: Antiproliferative activity against human Malme-3M cells assessed as cell growth inhibition at 10 uM incubated for 48 hrs by SRB assay relative to control
MDA-MB-435 = experiment: Antiproliferative activity against human MDA-MB-435 cells assessed as cell growth inhibition at 10 uM incubated for 48 hrs by SRB assay relative to control
UACC-62 = experiment: Antiproliferative activity against human UACC-62 cells assessed as cell growth inhibition at 10 uM incubated for 48 hrs by SRB assay relative to control; outline: as §1
IGROV-1 = experiment: Antiproliferative activity against human IGROV-1 cells assessed as cell growth inhibition at 10 uM incubated for 48 hrs by SRB assay relative to control
OVCAR-4 = experiment: Antiproliferative activity against human OVCAR-4 cells assessed as cell growth inhibition at 10 uM incubated for 48 hrs by SRB assay relative to control
OVCAR-8 = experiment: Antiproliferative activity against human OVCAR-8 cells assessed as cell growth inhibition at 10 uM incubated for 48 hrs by SRB assay relative to control
NCI/ADR-RES = experiment: Antiproliferative activity against human NCI-ADR-RES cells assessed as cell growth inhibition at 10 uM incubated for 48 hrs by SRB assay relative to control
786-0 = experiment: Antiproliferative activity against human 786-0 cells assessed as cell growth inhibition at 10 uM incubated for 48 hrs by SRB assay relative to control
ACHN = experiment: Antiproliferative activity against human ACHN cells assessed as cell growth inhibition at 10 uM incubated for 48 hrs by SRB assay relative to control
CAKI-1 = experiment: Antiproliferative activity against human CAKI-1 cells assessed as cell growth inhibition at 10 uM incubated for 48 hrs by SRB assay relative to control
SN12C = experiment: Antiproliferative activity against human SN12C cells assessed as cell growth inhibition at 10 uM incubated for 48 hrs by SRB assay relative to control
PC-3 = experiment: Antiproliferative activity against human PC-3 cells assessed as cell growth inhibition at 10 uM incubated for 48 hrs by SRB assay relative to control
DU-145 = experiment: Antiproliferative activity against human DU-145 cells assessed as cell growth inhibition at 10 uM incubated for 48 hrs by SRB assay relative to control
MCF7 = experiment: Antiproliferative activity against human MCF7 cells assessed as cell growth inhibition at 10 uM incubated for 48 hrs by SRB assay relative to control
BT-549 = experiment: Antiproliferative activity against human BT-549 cells assessed as cell growth inhibition at 10 uM incubated for 48 hrs by SRB assay relative to control
T47D = experiment: Antiproliferative activity against human T47D cells assessed as cell growth inhibition at 10 uM incubated for 48 hrs by SRB assay relative to control; outline: as §1
MDA-MB-468 = experiment: Antiproliferative activity against human MDA-MB-468 cells assessed as cell growth inhibition at 10 uM incubated for 48 hrs by SRB assay relative to control
NCI-H23 = experiment: Antiproliferative activity against human NCI-H23 cells assessed as cell growth inhibition at 10 uM incubated for 48 hrs by SRB assay relative to control
HOP-62 = experiment: Antiproliferative activity against human HOP-62 cells assessed as cell growth inhibition at 10 uM incubated for 48 hrs by SRB assay relative to control
EKVX = experiment: Antiproliferative activity against human EKVX cells assessed as cell growth inhibition at 10 uM incubated for 48 hrs by SRB assay relative to control
A549 = experiment: Antiproliferative activity against human A549 cells assessed as cell growth inhibition at 10 uM incubated for 48 hrs by SRB assay relative to control
RPMI-8226 = experiment: Antiproliferative activity against human RPMI-8226 cells assessed as cell growth inhibition at 10 uM incubated for 48 hrs by SRB assay relative to control
MOLT-4 = experiment: Antiproliferative activity against human MOLT-4 cells assessed as cell growth inhibition at 10 uM incubated for 48 hrs by SRB assay relative to control
K562 = experiment: Antiproliferative activity against human K562 cells assessed as cell growth inhibition at 10 uM incubated for 48 hrs by SRB assay relative to control

Compound | inhibition of growth at 10 µM (NCI-H322M) [%] | inhibition of growth at 10 µM (NCI-H460) [%] | inhibition of growth at 10 µM (COLO 205) [%] | inhibition of growth at 10 µM (HCC 2998) [%] | inhibition of growth at 10 µM (HCT-116) [%] | inhibition of growth at 10 µM (HCT-15) [%] | inhibition of growth at 10 µM (SF-268) [%] | inhibition of growth at 10 µM (SNB-19) [%] | inhibition of growth at 10 µM (SNB-75) [%] | inhibition of growth at 10 µM (LOX IMVI) [%] | inhibition of growth at 10 µM (Malme-3M) [%] | inhibition of growth at 10 µM (MDA-MB-435) [%] | inhibition of growth at 10 µM (UACC-62) [%] | inhibition of growth at 10 µM (IGROV-1) [%] | inhibition of growth at 10 µM (OVCAR-4) [%] | inhibition of growth at 10 µM (OVCAR-8) [%] | inhibition of growth at 10 µM (NCI/ADR-RES) [%] | inhibition of growth at 10 µM (786-0) [%] | inhibition of growth at 10 µM (ACHN) [%] | inhibition of growth at 10 µM (CAKI-1) [%] | further results
CC(=O)Nc1ccc(-n2c(C)nc3c(cnn3-c3ccccc3)c2=O)cc1 | < 15 | < 15 | < 15 | < 15 | 28.9 | 15.1 | < 15 | 16.4 | < 15 | 21.1 | 22.3 | 21.1 | 38.3 | < 15 | 44.8 | 20 | < 15 | < 15 | 29.8 | 31.1 | inhibition of growth at 10 µM (SN12C): 26.1%; inhibition of growth at 10 µM (PC-3): 30.3%; inhibition of growth at 10 µM (DU-145): 17.8%; inhibition of growth at 10 µM (MCF7): 44.4%; inhibition of growth at 10 µM (BT-549): 48%; inhibition of growth at 10 µM (T47D): < 15%; inhibition of growth at 10 µM (MDA-MB-468): < 15%; inhibition of growth at 10 µM (NCI-H23): 31.7%; inhibition of growth at 10 µM (HOP-62): < 15%; inhibition of growth at 10 µM (EKVX): 66.8%; inhibition of growth at 10 µM (A549): < 15%; inhibition of growth at 10 µM (RPMI-8226): 47.5%; inhibition of growth at 10 µM (MOLT-4): 43.6%; inhibition of growth at 10 µM (K562): 55.4%
Cc1nc2c(cnn2-c2ccccc2)c(=O)n1-c1ccc(N2C(=O)c3ccccc3C2=O)cc1 | < 15 | < 15 | < 15 | < 15 | < 15 | < 15 | < 15 | < 15 | < 15 | < 15 | < 15 | < 15 | < 15 | < 15 | < 15 | < 15 | < 15 | < 15 | < 15 | < 15 | inhibition of growth at 10 µM (SN12C): < 15%; inhibition of growth at 10 µM (PC-3): < 15%; inhibition of growth at 10 µM (DU-145): < 15%; inhibition of growth at 10 µM (MCF7): < 15%; inhibition of growth at 10 µM (BT-549): < 15%; inhibition of growth at 10 µM (T47D): < 15%; inhibition of growth at 10 µM (MDA-MB-468): < 15%; inhibition of growth at 10 µM (NCI-H23): < 15%; inhibition of growth at 10 µM (HOP-62): < 15%; inhibition of growth at 10 µM (EKVX): < 15%; inhibition of growth at 10 µM (A549): < 15%; inhibition of growth at 10 µM (RPMI-8226): < 15%; inhibition of growth at 10 µM (MOLT-4): < 15%; inhibition of growth at 10 µM (K562): < 15%
Cc1nc2c(cnn2-c2ccccc2)c(=O)n1-c1ccc(NC(=O)c2ccc(F)cc2)cc1 | < 15 | 45.6 | 37.7 | 20.1 | 51.7 | 33.9 | < 15 | 19.6 | 35.5 | 38.2 | 31.6 | 46.2 | 36.9 | 26.5 | 59.9 | 36.3 | 57.2 | 17.5 | 39 | 34.3 | inhibition of growth at 10 µM (SN12C): 25.6%; inhibition of growth at 10 µM (PC-3): 46.9%; inhibition of growth at 10 µM (DU-145): 19.3%; inhibition of growth at 10 µM (MCF7): 64.2%; inhibition of growth at 10 µM (BT-549): 54%; inhibition of growth at 10 µM (T47D): 82%; inhibition of growth at 10 µM (MDA-MB-468): 85.5%; inhibition of growth at 10 µM (NCI-H23): 49.8%; inhibition of growth at 10 µM (HOP-62): 35.4%; inhibition of growth at 10 µM (EKVX): 69.8%; inhibition of growth at 10 µM (A549): 45%; inhibition of growth at 10 µM (RPMI-8226): 64.8%; inhibition of growth at 10 µM (MOLT-4): 94.6%; inhibition of growth at 10 µM (K562): 72.8%
Cc1nc2c(cnn2-c2ccccc2)c(=O)n1-c1ccc(N)cc1 | < 15 | 16.8 | < 15 | < 15 | 25.9 | < 15 | 17.4 | < 15 | 28.1 | 18.5 | 17.8 | 22.9 | 34.5 | 15 | 48.7 | < 15 | < 15 | < 15 | 27.1 | 31.7 | inhibition of growth at 10 µM (SN12C): 21.1%; inhibition of growth at 10 µM (PC-3): 18%; inhibition of growth at 10 µM (DU-145): 17.3%; inhibition of growth at 10 µM (MCF7): 37.6%; inhibition of growth at 10 µM (BT-549): 31.2%; inhibition of growth at 10 µM (T47D): 64.9%; inhibition of growth at 10 µM (MDA-MB-468): 62.4%; inhibition of growth at 10 µM (NCI-H23): 40.1%; inhibition of growth at 10 µM (HOP-62): 16.2%; inhibition of growth at 10 µM (EKVX): 63.3%; inhibition of growth at 10 µM (A549): < 15%; inhibition of growth at 10 µM (RPMI-8226): 48.2%; inhibition of growth at 10 µM (MOLT-4): < 15%; inhibition of growth at 10 µM (K562): 52.1%
Cc1nc2c(cnn2-c2ccccc2)c(=O)n1-c1ccc(NC(=O)c2ccco2)cc1 | < 15 | < 15 | < 15 | < 15 | < 15 | < 15 | < 15 | < 15 | < 15 | < 15 | 16.6 | < 15 | 16.6 | < 15 | 21.2 | < 15 | < 15 | < 15 | < 15 | < 15 | inhibition of growth at 10 µM (SN12C): < 15%; inhibition of growth at 10 µM (PC-3): < 15%; inhibition of growth at 10 µM (DU-145): < 15%; inhibition of growth at 10 µM (MCF7): 23.4%; inhibition of growth at 10 µM (BT-549): < 15%; inhibition of growth at 10 µM (T47D): 34%; inhibition of growth at 10 µM (MDA-MB-468): 37.3%; inhibition of growth at 10 µM (NCI-H23): < 15%; inhibition of growth at 10 µM (HOP-62): < 15%; inhibition of growth at 10 µM (EKVX): 26.9%; inhibition of growth at 10 µM (A549): < 15%; inhibition of growth at 10 µM (RPMI-8226): 26.1%; inhibition of growth at 10 µM (MOLT-4): < 15%; inhibition of growth at 10 µM (K562): 30.1%
